{
  "source": "paper PMC3361640",
  "about": "(Insect Biochemistry and Molecular Biology, 2012)",
  "key": {"[1]": {"tested_on": "BmOr3", "details": "ref Nakagawa et al., 2005; cited from earlier work"}, "[2]": {"tested_on": "McOr20", "experiment": "McOr20 co-expressed with Orco", "format": "cell-based, Megacyllene caryae", "details": "for Current response of receptor in screen: McOr20, odorant at 30 µM applied 20 s; for Current response of receptor in separate screen: McOr20, odorant at 100 µM, data not shown"}, "[3]": {"tested_on": "McOr5", "experiment": "McOr5 co-expressed with Orco", "format": "cell-based, Megacyllene caryae", "details": "McOr5, odorant at 30 µM applied 20 s", "how_it_was_run": "(§1)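 Defolliculated Xenopus laevis oocytes (collagenase B, 2 h, room temperature) were co-injected with receptor and Orco (McOr1) cRNA and incubated 3–7 d. Two-electrode voltage clamp was run at −70 mV with 3 M KCl electrodes (0.2–2.0 MΩ) in ND96. Pheromone components and isomers, diluted in ND96, were applied at 30 µM for 20 s at 1.6 ml/min. Currents were filtered at 20 Hz and sampled at 100 Hz.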"}, "[4]": {"tested_on": "BmOr 1", "details": "ref Nakagawa et al., 2005; cited from earlier work"}, "[5]": {"tested_on": "McOr3", "experiment": "McOr3 co-expressed with Orco", "format": "cell-based, Megacyllene caryae", "details": "McOr3, odorant at 30 µM applied 20 s", "how_it_was_run": "as §1"}, "[6]": {"tested_on": "AmOr11", "details": "AmOr11, Xenopus assay; ref Wanner et al., 2007; cited from earlier work"}, "[7]": {"tested_on": "Megacyllene caryae adults", "details": "adult M. caryae, field; ref Mitchell, 2012; cited from earlier work"}},
  "data": [
    {"smiles": "CCC/C=C\\C=C\\CCCCCCCCC=O", "note": "[bombykal]", "values": [
      {"measurement": "EC50", "setting": "[1]", "value": 260, "unit": "nM"}
    ]},
    {"smiles": "CCC[C@@H](O)C(C)=O", "note": "[(R)-3-hydroxyhexan-2-one]", "values": [
      {"measurement": "Current response of receptor in screen", "setting": "[2]", "value": "sensitive"}
    ]},
    {"smiles": "OCCc1ccccc1", "note": "[2-phenylethanol]", "values": [
      {"measurement": "Current response of receptor in screen", "setting": "[3]", "value": "sensitive"}
    ]},
    {"smiles": "CCC[C@H](O)[C@@H](C)O", "note": "[(2R,3S)-2,3-hexanediol]", "values": [
      {"measurement": "Current response of receptor in separate screen", "setting": "[2]", "value": "responded"}
    ]},
    {"smiles": "CCC[C@H](O)[C@H](C)O", "note": "[(2S,3S)-2,3-hexanediol]", "values": [
      {"measurement": "Current response of receptor in separate screen", "setting": "[2]", "value": "responded"}
    ]},
    {"smiles": "CCC/C=C\\C=C\\CCCCCCCCCO", "note": "[bombykol]", "values": [
      {"measurement": "EC50", "setting": "[4]", "value": 1500, "unit": "nM"}
    ]},
    {"smiles": "CCC[C@@H](O)[C@H](C)O", "note": "[(2S,3R)-2,3-hexanediol]", "values": [
      {"measurement": "Current response of receptor in screen", "setting": "[2]", "value": "sensitive"}
    ]},
    {"smiles": "CC[C@H](C)CO", "note": "[(S)-methylbutan-1-ol, (S)-2-methylbutan-1-ol]", "values": [
      {"measurement": "Current response of receptor in screen", "setting": "[5]", "value": "responded with high sensitivity"}
    ]},
    {"smiles": "CC(=O)CCCCCC=CC(=O)O", "note": "[9-oxo-2-decenoic acid]", "values": [
      {"measurement": "EC50", "setting": "[6]", "value": 280, "unit": "nM"}
    ]},
    {"smiles": "CC(C)=CCCC(C)=CC=O", "note": "(mixture of isomers) [Citral, citral]", "values": [
      {"measurement": "Attraction of beetles", "setting": "[7]", "value": "attracts males and females in similar numbers"}
    ]}
  ]
}
